ChEMBL document CHEMBL4270573, “Novel nicotinoyl pyrazoline derivates bearing N-methyl indole moiety as antitumor agents: Design, synthesis and evaluation” (Eur J Med Chem, 2018)
Active and inactive are the calls of the source. No cut-off for these calls is given here.

Columns and labels:
[1] = system: HeLa; assay: Induction of apoptosis in human HeLa cells assessed as early apoptotic cells at 0.10 uM after 24 hrs by Annexin V-FITC/propidium iodide staining based flow cytometric analysis (reference value: 6.17%); format: functional
Method in brief: (§1)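 HepG2 and HeLa cells were exposed to 0, 0.02, 0.040, 0.060, 0.080 and 0.10 µM for 6, 12 and 24 h. Cells were double-stained with Annexin V-FITC/PI and read by flow cytometry. Apoptotic rate was the percentage of FITC-positive cells, counting early plus late apoptotic.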

[2] = system: HepG2; assay: Cell cycle arrest in human HepG2 cells assessed as accumulation at G2/M phase at 0.060 uM after 24 hrs by propidium iodide staining based flow cytometric analysis (reference value: 20.17%); format: functional
Method in brief: (§2)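 HepG2 and HeLa cells were exposed to 0, 0.020, 0.040, 0.060, 0.080 or 0.10 µM for 6, 12 or 24 h. DNA content was stained with propidium iodide and analysed by flow cytometry to give the percentage of cells in G0/G1, S and G2/M phases; sub-G1 cells were also recorded.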

[3] = system: HepG2; assay: Induction of apoptosis in human HepG2 cells assessed as necrotic cells at 0.10 uM after 24 hrs by Annexin V-FITC/propidium iodide staining based flow cytometric analysis (reference value: 0.270%); format: functional; method in brief: as §1
[4] = system: HeLa; assay: Cell cycle arrest in human HeLa cells assessed as accumulation at G0/G1 phase at 0.080 uM after 24 hrs by propidium iodide staining based flow cytometric analysis (reference value: 66.26%); format: functional; method in brief: as §2
[5] = system: HepG2; assay: Cell cycle arrest in human HepG2 cells assessed as accumulation at G2/M phase at 0.040 uM after 24 hrs by propidium iodide staining based flow cytometric analysis (reference value: 20.17%); format: functional; method in brief: as §2
[6] = system: Mus musculus; assay: Nephrotoxicity in nude mouse xenografted with human HeLa cells assessed as morphological changes in kidney cells at 10 to 20 mg/kg, ip after 14 days by hematoxylin and eosin staining based microscopic analysis; format: toxicity, organism-based; conditions: in vivo, 336 h
[7] = system: HepG2; assay: Induction of apoptosis in human HepG2 cells assessed as early apoptotic cells at 0.020 uM after 24 hrs by Annexin V-FITC/propidium iodide staining based flow cytometric analysis (reference value: 2.31%); format: functional; method in brief: as §1
[8] = system: HeLa; assay: Induction of apoptosis in human HeLa cells assessed as late apoptotic cells at 0.10 uM after 24 hrs by Annexin V-FITC/propidium iodide staining based flow cytometric analysis (reference value: 4.98%); format: functional; method in brief: as §1
[9] = system: HepG2; assay: Induction of apoptosis in human HepG2 cells assessed as viable cells at 0.020 uM after 24 hrs by Annexin V-FITC/propidium iodide staining based flow cytometric analysis (reference value: 94.5%); format: functional; conditions: HepG2, 24 h, read-out: Activity; method in brief: as §1
[10] = system: HepG2; assay: Cell cycle arrest in human HepG2 cells assessed as accumulation at G0/G1 phase at 0.060 uM after 24 hrs by propidium iodide staining based flow cytometric analysis (reference value: 55.63%); format: functional; method in brief: as §2
[11] = system: HeLa; assay: Induction of apoptosis in human HeLa cells assessed as late apoptotic cells at 0.040 uM after 24 hrs by Annexin V-FITC/propidium iodide staining based flow cytometric analysis (reference value: 4.98%); format: functional; method in brief: as §1
[12] = system: Mus musculus; assay: Hepatotoxicity in nude mouse xenografted with human HeLa cells assessed as morphological changes in liver cells at 10 to 20 mg/kg, ip after 14 days by hematoxylin and eosin staining based microscopic analysis; format: toxicity, organism-based; conditions: in vivo, 336 h
Method in brief: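 HeLa xenograft nude mice with tumours near 100 mm³, randomised to four groups of 28 mice in total. Dosing was intraperitoneal: vehicle, CA-4 10 mg/kg, or test compound at 10 or 20 mg/kg, continued for 14 days. Heart, liver, kidney and spleen were then H&E-stained and examined for inflammatory infiltration, edema, necrosis and cell morphology.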

[13] = system: HepG2; assay: Cell cycle arrest in human HepG2 cells assessed as accumulation at G0/G1 phase at 0.020 uM after 24 hrs by propidium iodide staining based flow cytometric analysis (reference value: 55.63%); format: functional; method in brief: as §2
[14] = system: Mus musculus; assay: Toxicity in nude mouse xenografted with human HeLa cells assessed as body weight loss at 10 to 20 mg/kg, ip after 14 days; format: organism-based; conditions: in vivo, 336 h
[15] = system: HeLa; assay: Induction of apoptosis in human HeLa cells assessed as necrotic cells at 0.10 uM after 24 hrs by Annexin V-FITC/propidium iodide staining based flow cytometric analysis (reference value: 0.242%); format: functional; method in brief: as §1
[16] = system: HepG2; assay: Cell cycle arrest in human HepG2 cells assessed as accumulation at G2/M phase at 0.10 uM after 24 hrs by propidium iodide staining based flow cytometric analysis (reference value: 20.17%); format: functional; method in brief: as §2
[17] = system: HeLa; assay: Cell cycle arrest in human HeLa cells assessed as accumulation at G0/G1 phase at 0.040 uM after 24 hrs by propidium iodide staining based flow cytometric analysis (reference value: 66.26%); format: functional; method in brief: as §2
[18] = system: HepG2; assay: Induction of apoptosis in human HepG2 cells assessed as viable cells at 0.060 uM after 24 hrs by Annexin V-FITC/propidium iodide staining based flow cytometric analysis (reference value: 94.5%); format: functional; conditions: HepG2, 24 h, read-out: Activity; method in brief: as §1
[19] = system: HepG2; assay: Induction of apoptosis in human HepG2 cells assessed as early apoptotic cells at 0.040 uM after 24 hrs by Annexin V-FITC/propidium iodide staining based flow cytometric analysis (reference value: 2.31%); format: functional; method in brief: as §1
[20] = target: T1, Tubulin (Homo sapiens) (UniProt P68371+Q9H4B7+P0DPH7+P68366+Q13509+Q71U36+P04350+Q3ZCM7+P07437+P68363+Q9BQE3+Q6PEY2+Q13885+Q9BVA1+Q9BUF5); assay: Inhibition of tubulin polymerization in human HepG2 cells assessed as mitotic catastrophe formation at 0.04 to 0.1 uM after 12 hrs by DAPI staining based immunofluorescence confocal laser scanning microscopic analysis; format: cell-based
[21] = Selectivity index, ratio of CC50 for HEK293T cells to GI50 for human HeLa cells; format: toxicity; conditions: HEK293T cells and HeLa cells, read-out: Selectivity Index
Method in brief: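 Ratio CC50/GI50: CC50 is the concentration reducing non-tumour 293T cell proliferation by 50%; GI50 is the concentration reducing cancer cell proliferation by 50%.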

[22] = system: Mus musculus; assay: Toxicity in nude mouse xenografted with human HeLa cells assessed as ulceration at 10 to 20 mg/kg, ip after 14 days; format: organism-based; conditions: in vivo, 336 h
[23] = system: HeLa; assay: Induction of apoptosis in human HeLa cells assessed as early apoptotic cells at 0.020 uM after 24 hrs by Annexin V-FITC/propidium iodide staining based flow cytometric analysis (reference value: 6.17%); format: functional; method in brief: as §1
[24] = target: T1, Tubulin (Homo sapiens); assay: Inhibition of tubulin polymerization in human HepG2 cells assessed as abnormal microtubule network formation at 0.04 to 0.1 uM after 12 hrs by DAPI staining based immunofluorescence confocal laser scanning microscopic analysis; format: cell-based
[25] = system: HeLa; assay: Antitumor activity against human HeLa cells xenografted in nude mouse assessed as necrosis of tumor cells at 10 to 20 mg/kg, ip after 14 days by hematoxylin and eosin staining based microscopic analysis; format: functional, organism-based
Method in brief: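 Excised tumours and heart, liver, kidney and spleen were H&E-stained and examined microscopically. Tumour scoring covered cell arrangement and necrosis. Organ scoring covered inflammatory infiltration, edema, necrosis and cell morphology.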

[26] = system: HepG2; assay: Induction of apoptosis in human HepG2 cells assessed as early apoptotic cells at 0.10 uM after 24 hrs by Annexin V-FITC/propidium iodide staining based flow cytometric analysis (reference value: 2.31%); format: functional; method in brief: as §1

For COc1cccc(C2=NN(C(=O)c3ccc(C)nc3)C(c3cn(C)c4ccc(OC)cc34)C2)c1 (stereo unspecified), the Activity [1] was 32.8%, the Activity [2] was 41.92% and the Activity [3] was 2.46%. The Activity [4] was 5.36%, the Activity [5] was 30.26% and the Activity [6] was “Non-Toxic”. The Activity [7] was 3.18%, the Activity [8] was 8.26% and the viability at 0.02 µM [9] was 92.9%. The Activity [10] was 15.79%, the Activity [11] was 3.95% and the Activity [12] was “Non-Toxic”. The Activity [13] was 41.26%, the Activity [14] was “Non-Toxic” and the Activity [15] was 0.76%. The Activity [16] was 51.22%, the Activity [17] was 49.63% and the viability at 0.06 µM [18] was 85.7%. The Activity [19] was 7.34%, the inhibition [20] was “Active” and the selectivity ratio [21] was 3 to 10. For the same compound, the Activity [22] was “Non-Toxic”, the Activity [23] was 3.24% and the inhibition [24] was “Active”. For the same compound, the Activity [25] was “Active” and the Activity [26] was 18.5%.
